Measurements pooled from the literature.
Compare with care: the assays were run in different laboratories.
Target: Dual specificity tyrosine-phosphorylation-regulated kinase 1A (DYRK1A, Homo sapiens, UniProt Q13627)
Observed: enzyme activity
Mode: inhibitor

Structure (SMILES)	technique	concentration	remaining activity [%]
O=C(O)c1ccc2c(c1)nc(Nc1cccc(F)c1)c1ccncc12	radiometric	1 µM	0
FC(F)c1nc2ccccc2n1-c1nc(N2CCOCC2)nc(N2CCOCC2)n1		10 µM	78
O=C(O)c1ccc2c(c1)nc(NCCc1ccccc1)c1ncncc12	radiometric	1 µM	19
CC(C)(C)C(=O)c1sc(NC2CCCCC2)nc1N		10 µM	88
O=c1cc(-c2cccc3c2Sc2ccccc2S3)oc(N2CCOCC2)c1		0.5 µM	95
COc1cc(Cl)c(C(=O)N[C@@H](CN[C@H]2CC[C@@H](N)CC2)Cc2ccc(C#N)cc2)cc1-c1ccc(CN[C@H](C)c2ccc(C)cc2)o1		1 µM	120
CC(C)(C)c1nc(-c2cccc(NS(=O)(=O)c3c(F)cccc3F)c2F)c(-c2ccnc(N)n2)s1	radiometric	1 µM	90
COc1cccc(CCNc2nc3cc(C(=O)O)ccc3c3cnccc23)c1	radiometric	1 µM	12
CCN(CC)CCNC(=O)c1c(C)[nH]c(/C=C2\C(=O)Nc3ccc(Cl)cc32)c1C		0.5 µM	47.2
Nc1nc(Nc2ccccc2)sc1C(=O)c1c(F)cccc1F		10 µM	10
O=C(Nc1cnn(-c2csc(C(=O)NC3COC3)c2)c1)Nc1ccccc1Cl		5 µM	86
O=c1c2ccccc2[nH]c(=S)n1CCN1CCC(=C(c2ccc(F)cc2)c2ccc(F)cc2)CC1		0.5 µM	99.9
COc1cc(Nc2cnc(C#N)c(O[C@H](C)CN(C)C)n2)ncc1-c1cnn(C)c1	radiometric	10 µM	79
O=C(O)c1ccc2c(c1)nc(Nc1ccc(Cl)cc1)c1ncncc12	radiometric	1 µM	3
CC(C)(O)[C@H]1CC[C@H](Nc2ccc3ncc(-c4cccc(C(F)(F)F)c4)n3n2)CC1		1 µM	22.1
